Results reported in paper PMC2914798 (Biochimica et biophysica acta, 2010).
[ ]: non-standard residue; d: D form. The star is where a group is joined. Dnp = O=[N+]([O-])c1ccc(*)c([N+](=O)[O-])c1; Mca = COc1ccc2c(CC(=O)*)cc(=O)oc2c1

Legend:
Format in all cases: biochemical
Cath D [1] = biological target: T1, Cath D (Homo sapiens, UniProt P07339); assay: Enzyme digestion and cleavage site identification, Cath D; settings: high dose of Cath D, overnight hydrolysis; data not shown
Cath E = biological target: T2, Cath E (Homo sapiens, UniProt P14091); assay: Michaelis-Menten kinetics of substrate e hydrolysis by Cath E; settings: 6.8 nM Cath E, 50 mM sodium acetate pH 4.0, 10 minutes, 37 °C
T2 sequence (P14091 54-396): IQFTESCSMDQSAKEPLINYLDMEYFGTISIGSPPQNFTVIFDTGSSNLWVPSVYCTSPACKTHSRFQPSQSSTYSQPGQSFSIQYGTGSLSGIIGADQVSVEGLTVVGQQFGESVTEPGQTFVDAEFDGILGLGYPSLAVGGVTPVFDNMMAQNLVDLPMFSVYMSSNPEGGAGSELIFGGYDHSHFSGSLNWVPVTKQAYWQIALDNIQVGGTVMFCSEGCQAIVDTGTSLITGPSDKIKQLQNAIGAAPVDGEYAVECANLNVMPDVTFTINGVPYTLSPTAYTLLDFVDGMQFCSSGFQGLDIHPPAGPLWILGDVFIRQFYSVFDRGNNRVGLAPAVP
Summary of the method: (§1)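 Intramolecularly quenched Mca/Dnp FRET peptide, 5–100 µM, in 50 mM sodium acetate pH 4.0, with Cath E at 2.3, 4.5 or 6.8 nM, or Cath D up to 54 nM. Fluorescence (ex 340/em 405 nm) followed over 10 min. Initial velocity taken from the linear-phase slope. Vmax and Km from linear regression of the Hanes-Woolf plot (S/v vs S); kcat = Vmax/[Cath E]. Triplicate.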

Cath D [2] = biological target: T1, Cath D; assay: Kinetics of substrate e hydrolysis by Cath D
Summary of the method: as §1

T1 sequence (P07339 65-412): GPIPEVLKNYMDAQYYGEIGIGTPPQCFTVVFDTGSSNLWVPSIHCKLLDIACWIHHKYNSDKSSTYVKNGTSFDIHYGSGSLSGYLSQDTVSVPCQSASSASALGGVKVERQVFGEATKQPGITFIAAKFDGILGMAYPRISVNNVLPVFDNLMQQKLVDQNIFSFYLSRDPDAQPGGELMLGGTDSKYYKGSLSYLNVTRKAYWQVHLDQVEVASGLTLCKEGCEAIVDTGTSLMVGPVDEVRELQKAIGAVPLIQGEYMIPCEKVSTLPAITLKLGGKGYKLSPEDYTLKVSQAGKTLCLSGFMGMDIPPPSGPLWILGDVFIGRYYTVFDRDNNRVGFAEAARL

## Mca-AGFSLPAK(Dnp)[dR]-NH2 (SMILES COc1ccc2c(CC(=O)N[C@@H](C)C(=O)NCC(=O)N[C@@H](Cc3ccccc3)C(=O)N[C@@H](CO)C(=O)N[C@@H](CC(C)C)C(=O)N3CCC[C@H]3C(=O)N[C@@H](C)C(=O)N[C@@H](CCCCNc3ccc([N+](=O)[O-])cc3[N+](=O)[O-])C(=O)N[C@H](CCCNC(=N)N)C(N)=O)cc(=O)oc2c1) [Substrate e]
Cath D [1]
  cleavage sites by Cath D: two minor cleavage sites were identified, one is between the P1 and P1’ sites (-Leu^5-Pro^6-) and a secondary site was found between P3 and P4 positions (-Gly^2-Phe^3-)
Cath E
  Kcat/Km (catalytic efficiency), Cath E: 16.7 µM^−1.S^−1
Cath D [2]; up to 54 nM Cath D, same measurement conditions (50 mM sodium acetate pH 4.0)
  Kcat/Km (catalytic efficiency), Cath D: NM ^§
Cath D [2]; up to 54 nM of Cath D, 50 mM sodium acetate pH 4.0
  cleavage by Cath D: no measurable cleavage
